Experimental data published in ChEMBL document CHEMBL4190374, “Structure-Function Evaluation of Imidazopyridine Derivatives Selective for δ-Subunit-Containing γ-Aminobutyric Acid Type A (GABAA) Receptors” (J Med Chem, 2018).

Key:
[1] = target: T1, Gamma-aminobutyric acid receptor subunit alpha-6/beta-3/gamma-2 (Rattus norvegicus, UniProt P18508+P30191+P63079); test: Modulation of rat […] GABA-A receptor alpha6beta3gamma2 expressed in HEK293 cells in presence of GABA by patch-clamp assay; assay type: cell-based
T1 sequence (P18508 whole entry): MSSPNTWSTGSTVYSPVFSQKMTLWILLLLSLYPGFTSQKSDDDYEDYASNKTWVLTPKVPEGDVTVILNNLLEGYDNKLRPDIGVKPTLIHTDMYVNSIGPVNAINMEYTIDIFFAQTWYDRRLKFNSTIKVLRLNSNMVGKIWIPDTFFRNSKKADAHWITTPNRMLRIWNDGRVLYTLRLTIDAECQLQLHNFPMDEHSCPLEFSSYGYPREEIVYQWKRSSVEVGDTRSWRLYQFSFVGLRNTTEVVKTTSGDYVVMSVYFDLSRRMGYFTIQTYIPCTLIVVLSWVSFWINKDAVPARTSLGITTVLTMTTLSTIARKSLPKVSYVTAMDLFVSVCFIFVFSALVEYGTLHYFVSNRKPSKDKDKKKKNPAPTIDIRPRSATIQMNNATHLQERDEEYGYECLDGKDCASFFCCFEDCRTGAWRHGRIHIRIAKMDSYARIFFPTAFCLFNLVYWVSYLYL
T1 sequence (P30191 whole entry): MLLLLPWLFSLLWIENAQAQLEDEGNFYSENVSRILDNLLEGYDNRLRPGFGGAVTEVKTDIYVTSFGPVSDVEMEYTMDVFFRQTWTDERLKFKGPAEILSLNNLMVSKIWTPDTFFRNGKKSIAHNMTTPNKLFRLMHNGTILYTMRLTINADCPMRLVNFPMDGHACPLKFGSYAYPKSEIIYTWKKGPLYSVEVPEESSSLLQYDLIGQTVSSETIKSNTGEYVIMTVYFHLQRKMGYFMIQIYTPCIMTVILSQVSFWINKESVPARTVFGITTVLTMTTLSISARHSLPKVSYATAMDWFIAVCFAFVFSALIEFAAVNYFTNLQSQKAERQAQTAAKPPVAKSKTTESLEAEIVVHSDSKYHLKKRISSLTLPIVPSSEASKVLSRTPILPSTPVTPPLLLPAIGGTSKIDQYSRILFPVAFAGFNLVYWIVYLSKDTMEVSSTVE
T1 sequence (P63079 whole entry): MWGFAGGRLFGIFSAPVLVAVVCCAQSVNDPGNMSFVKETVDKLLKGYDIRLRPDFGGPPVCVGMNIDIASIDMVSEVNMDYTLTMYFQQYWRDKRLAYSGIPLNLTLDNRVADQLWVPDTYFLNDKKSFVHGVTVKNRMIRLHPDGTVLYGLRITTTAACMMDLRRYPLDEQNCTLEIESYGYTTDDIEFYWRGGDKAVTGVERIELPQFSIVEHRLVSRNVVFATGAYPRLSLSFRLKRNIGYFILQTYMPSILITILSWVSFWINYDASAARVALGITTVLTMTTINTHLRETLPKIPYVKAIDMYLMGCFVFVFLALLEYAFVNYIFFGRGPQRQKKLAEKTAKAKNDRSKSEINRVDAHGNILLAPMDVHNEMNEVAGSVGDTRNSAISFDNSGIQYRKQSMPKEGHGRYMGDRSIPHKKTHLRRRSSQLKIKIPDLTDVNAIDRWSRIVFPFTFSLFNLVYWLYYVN
Procedure, shortened: (§1)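 Rat GABA-A subunits were transiently co-transfected with eGFP into HEK293 cells on coverslips. Fluorescent cells were recorded by whole-cell patch clamp 48 h later; bath pH 7.4, KCl/KOH pipette pH 7.2. Compound was applied at increasing concentrations up to 10 µM with the receptor-specific GABA EC20. Peak currents were fitted logistically for EC50, Hill and % modulation, as mean ± S.E.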

[2] = target: T2, Gamma-aminobutyric acid receptor subunit alpha-6/beta-3/gamma-2 (Rattus norvegicus) (UniProt P18508+P30191+P63079); test: Agonist activity at rat […] GABA-A receptor alpha6beta3gamma2 expressed in HEK293 cells assessed as ratio of I0 to GABA Imax at 10 uM in absence of GABA by patch-clamp assay; assay type: cell-based
Procedure, shortened: (§2)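 Whole-cell patch clamp on single fluorescent HEK 293 cells 48 h after transient co-transfection with rat subunit cDNAs plus eGFP. Extracellular solution 135 mM NaCl, 5.3 mM KCl, 2 mM CaCl2, 2 mM MgSO4, 10 mM HEPES pH 7.4, perfused 3 mL/min. Compound at 10 µM without GABA. Current expressed relative to 1 mM GABA at the same receptor (I0/Imax GABA), mean ± S.D. of n experiments.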

[3] = target: Gamma-aminobutyric acid receptor subunit alpha-6/beta-3 (Rattus norvegicus, UniProt P30191+P63079); test: Displacement of [3H]EBOB from rat GABA-A receptor alpha6beta3 expressed in HEK293 cell membranes after 90 mins by liquid scintillation counting analysis
Gamma-aminobutyric acid receptor subunit alpha-6/beta-3, sequence (P30191 whole entry): as the sequence (P30191 whole entry) above
Gamma-aminobutyric acid receptor subunit alpha-6/beta-3, sequence (P63079 whole entry): as the sequence (P63079 whole entry) above
Procedure, shortened: (§3)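 Crude membranes from HEK 293 cells transiently Ca-phosphate-transfected with rat subunit cDNAs, harvested at 48 h. Membranes (150-200 µg protein) incubated with 3 nM [3H]EBOB in 50 mM Tris/citrate pH 7.3 plus 0.2 M NaCl. Compound up to 10 µM, final DMSO 0.1%, no GABA, 90 min at 21 °C. Bound radioligand collected by GF/C filtration and counted by scintillation.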

[4] = target: Gamma-aminobutyric acid receptor subunit alpha-4/beta-3 (Rattus norvegicus, UniProt P28471+P63079); test: Modulation of rat […] GABA-A receptor alpha4beta3 expressed in HEK293 cells in presence of GABA by patch-clamp assay; assay type: cell-based; procedure, shortened: as §1
Gamma-aminobutyric acid receptor subunit alpha-4/beta-3, sequence (P28471 whole entry): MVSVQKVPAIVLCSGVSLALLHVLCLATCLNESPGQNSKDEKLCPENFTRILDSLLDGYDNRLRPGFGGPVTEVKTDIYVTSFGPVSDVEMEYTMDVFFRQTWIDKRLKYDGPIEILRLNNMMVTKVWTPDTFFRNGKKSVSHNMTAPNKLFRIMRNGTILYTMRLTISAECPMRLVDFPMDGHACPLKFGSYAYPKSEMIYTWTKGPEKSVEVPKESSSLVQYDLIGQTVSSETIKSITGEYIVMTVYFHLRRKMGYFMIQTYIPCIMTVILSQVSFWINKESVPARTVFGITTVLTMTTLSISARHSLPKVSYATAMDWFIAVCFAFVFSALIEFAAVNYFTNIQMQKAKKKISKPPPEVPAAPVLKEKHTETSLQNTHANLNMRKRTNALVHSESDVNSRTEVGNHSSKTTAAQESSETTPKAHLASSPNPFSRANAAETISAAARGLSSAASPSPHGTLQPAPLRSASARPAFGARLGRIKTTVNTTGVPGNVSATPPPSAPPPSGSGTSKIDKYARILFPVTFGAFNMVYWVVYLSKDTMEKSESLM
Gamma-aminobutyric acid receptor subunit alpha-4/beta-3, sequence (P63079 whole entry): as the sequence (P63079 whole entry) above

[5] = target: Gamma-aminobutyric acid receptor subunit alpha-6/beta-3/delta (Rattus norvegicus, UniProt P18506+P30191+P63079); test: Displacement of [3H]EBOB from rat GABA-A receptor alpha6beta3delta expressed in HEK293 cell membranes after 90 mins by liquid scintillation counting analysis; procedure, shortened: as §3
Gamma-aminobutyric acid receptor subunit alpha-6/beta-3/delta, sequence (P18506 whole entry): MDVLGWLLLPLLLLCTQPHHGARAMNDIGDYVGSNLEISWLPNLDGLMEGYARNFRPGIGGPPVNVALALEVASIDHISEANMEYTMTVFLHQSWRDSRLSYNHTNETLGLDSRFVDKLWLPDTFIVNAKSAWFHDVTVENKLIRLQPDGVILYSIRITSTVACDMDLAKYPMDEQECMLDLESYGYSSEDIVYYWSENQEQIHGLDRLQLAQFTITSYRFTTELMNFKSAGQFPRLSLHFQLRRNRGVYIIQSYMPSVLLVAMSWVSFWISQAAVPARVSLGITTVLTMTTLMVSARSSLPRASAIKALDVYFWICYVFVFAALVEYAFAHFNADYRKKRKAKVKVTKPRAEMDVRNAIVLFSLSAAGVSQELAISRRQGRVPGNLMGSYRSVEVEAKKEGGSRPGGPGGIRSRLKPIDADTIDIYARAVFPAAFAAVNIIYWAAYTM
Gamma-aminobutyric acid receptor subunit alpha-6/beta-3/delta, sequence (P30191 whole entry): as the sequence (P30191 whole entry) above
Gamma-aminobutyric acid receptor subunit alpha-6/beta-3/delta, sequence (P63079 whole entry): as the sequence (P63079 whole entry) above

[6] = target: Gamma-aminobutyric acid receptor subunit alpha-6/beta-2 (Rattus norvegicus, UniProt P30191+P63138); test: Displacement of [3H]EBOB from rat GABA-A receptor alpha6beta2 expressed in HEK293 cell membranes after 90 mins by liquid scintillation counting analysis; procedure, shortened: as §3
Gamma-aminobutyric acid receptor subunit alpha-6/beta-2, sequence (P30191 whole entry): as the sequence (P30191 whole entry) above
Gamma-aminobutyric acid receptor subunit alpha-6/beta-2, sequence (P63138 whole entry): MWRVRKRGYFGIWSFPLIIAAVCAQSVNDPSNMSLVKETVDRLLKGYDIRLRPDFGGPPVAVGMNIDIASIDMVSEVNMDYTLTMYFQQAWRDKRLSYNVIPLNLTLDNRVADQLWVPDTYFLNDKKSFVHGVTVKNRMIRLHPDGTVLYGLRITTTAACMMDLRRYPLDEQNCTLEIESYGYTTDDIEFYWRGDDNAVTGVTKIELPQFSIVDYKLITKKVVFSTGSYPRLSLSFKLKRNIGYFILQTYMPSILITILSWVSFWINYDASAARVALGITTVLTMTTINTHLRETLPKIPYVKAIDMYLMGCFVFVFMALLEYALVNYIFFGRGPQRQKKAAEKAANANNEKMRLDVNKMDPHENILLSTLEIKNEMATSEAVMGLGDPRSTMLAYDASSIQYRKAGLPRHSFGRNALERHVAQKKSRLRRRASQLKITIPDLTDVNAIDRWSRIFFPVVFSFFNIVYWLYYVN

[7] = target: Gamma-aminobutyric acid receptor subunit alpha-1/beta-3/delta (Rattus norvegicus, UniProt P18506+P62813+P63079); test: Modulation of rat […] GABA-A receptor alpha1beta3delta expressed in HEK293 cells in presence of GABA by patch-clamp assay; assay type: cell-based; procedure, shortened: as §1
Gamma-aminobutyric acid receptor subunit alpha-1/beta-3/delta, sequence (P18506 whole entry): as the sequence (P18506 whole entry) above
Gamma-aminobutyric acid receptor subunit alpha-1/beta-3/delta, sequence (P62813 whole entry): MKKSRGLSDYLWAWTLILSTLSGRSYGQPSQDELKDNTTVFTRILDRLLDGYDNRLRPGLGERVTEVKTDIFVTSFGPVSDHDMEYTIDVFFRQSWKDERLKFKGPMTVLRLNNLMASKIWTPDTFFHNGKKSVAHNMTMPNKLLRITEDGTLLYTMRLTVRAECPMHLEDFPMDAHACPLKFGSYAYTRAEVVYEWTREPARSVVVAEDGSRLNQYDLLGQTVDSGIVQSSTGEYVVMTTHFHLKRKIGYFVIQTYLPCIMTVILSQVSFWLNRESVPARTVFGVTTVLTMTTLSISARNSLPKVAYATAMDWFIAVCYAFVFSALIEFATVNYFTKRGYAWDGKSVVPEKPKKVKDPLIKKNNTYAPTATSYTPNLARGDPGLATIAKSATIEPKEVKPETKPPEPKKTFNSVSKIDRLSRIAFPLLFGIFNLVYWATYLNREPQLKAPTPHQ
Gamma-aminobutyric acid receptor subunit alpha-1/beta-3/delta, sequence (P63079 whole entry): as the sequence (P63079 whole entry) above

[8] = target: T3, Gamma-aminobutyric acid receptor subunit alpha-4/beta-3/delta (Rattus norvegicus) (UniProt P18506+P28471+P63079); test: Agonist activity at rat […] GABA-A receptor alpha4beta3delta expressed in HEK293 cells assessed as ratio of I0 to GABA Imax at 10 uM in absence of GABA by patch-clamp assay; assay type: cell-based; procedure, shortened: as §2
Rattus norvegicus [9] = species: Rattus norvegicus; test: Selectivity ratio of IC50 for rat GABA-A receptor alpha6beta3delta expressed in HEK293 cells to IC50 for rat GABA-A receptor alpha6beta2delta expressed in HEK293 cells; assay type: cell-based
[10] = target: Gamma-aminobutyric acid receptor subunit alpha-4/beta-3/delta (Rattus norvegicus, UniProt P18506+P28471+P63079); test: Displacement of [3H]EBOB from rat GABA-A receptor alpha4beta3delta expressed in HEK293 cell membranes after 90 mins by liquid scintillation counting analysis; procedure, shortened: as §3
Gamma-aminobutyric acid receptor subunit alpha-4/beta-3/delta, sequence (P18506 whole entry): as the sequence (P18506 whole entry) above
Gamma-aminobutyric acid receptor subunit alpha-4/beta-3/delta, sequence (P28471 whole entry): as the sequence (P28471 whole entry) above
Gamma-aminobutyric acid receptor subunit alpha-4/beta-3/delta, sequence (P63079 whole entry): as the sequence (P63079 whole entry) above

[11] = target: Gamma-aminobutyric acid receptor subunit alpha-6/beta-3 (Rattus norvegicus) (UniProt P30191+P63079); test: Modulation of rat […] GABA-A receptor alpha6beta3 expressed in HEK293 cells up to 10 uM in presence of GABA by patch-clamp assay relative to control; assay type: cell-based; procedure, shortened: as §1
[12] = target: Gamma-aminobutyric acid receptor subunit alpha-6/beta-3/delta (Rattus norvegicus) (UniProt P18506+P30191+P63079); test: Agonist activity at rat […] GABA-A receptor alpha6beta3delta expressed in HEK293 cells assessed as ratio of I0 to GABA Imax at 10 uM in absence of GABA by patch-clamp assay; assay type: cell-based; procedure, shortened: as §2
[13] = target: Gamma-aminobutyric acid receptor subunit alpha-1/beta-3/delta (Rattus norvegicus) (UniProt P18506+P62813+P63079); test: Displacement of [3H]EBOB from rat GABA-A receptor alpha1beta3delta expressed in HEK293 cell membranes at 10 uM after 90 mins by liquid scintillation counting analysis relative to control; procedure, shortened: as §3
[14] = target: T3, Gamma-aminobutyric acid receptor subunit alpha-4/beta-3/delta (Rattus norvegicus); test: Displacement of [3H]EBOB from rat GABA-A receptor alpha4beta3delta expressed in HEK293 cell membranes up to 10 uM after 90 mins by liquid scintillation counting analysis relative to control; procedure, shortened: as §3
[15] = target: Gamma-aminobutyric acid receptor subunit alpha-1/beta-3 (Rattus norvegicus) (UniProt P62813+P63079); test: Agonist activity at rat […] GABA-A receptor alpha1beta3 expressed in HEK293 cells assessed as ratio of I0 to GABA Imax at 10 uM in absence of GABA by patch-clamp assay; assay type: cell-based; procedure, shortened: as §2
[16] = tested on: GABA-A receptor alpha6beta3delta (++); test: Modulation of rat eGFP-fused GABA-A receptor alpha6beta3delta expressed in HEK293 cells up to 10 uM in presence of GABA by patch-clamp assay relative to control
[17] = target: T2, Gamma-aminobutyric acid receptor subunit alpha-6/beta-3/gamma-2 (Rattus norvegicus); test: (§4) Displacement of [3H]EBOB from rat GABA-A receptor alpha6beta3gamma2 expressed in HEK293 cell membranes after 90 mins in presence of GABA by liquid scintillation counting analysis
[18] = target: T1, Gamma-aminobutyric acid receptor subunit alpha-6/beta-3/gamma-2; test: as §4
[19] = target: Gamma-aminobutyric acid receptor subunit alpha-4/beta-3/gamma-2 (Rattus norvegicus) (UniProt P18508+P28471+P63079); test: Agonist activity at rat […] GABA-A receptor alpha4beta3gamma2 expressed in HEK293 cells assessed as ratio of I0 to GABA Imax at 10 uM in absence of GABA by patch-clamp assay; assay type: cell-based; procedure, shortened: as §2
Rattus norvegicus [20] = species: Rattus norvegicus; test: Selectivity ratio of IC50 for rat GABA-A receptor alpha4beta3 expressed in HEK293 cells to IC50 for rat GABA-A receptor alpha4beta3delta expressed in HEK293 cells; assay type: cell-based

EC50 [1]: 870 nM | Ratio [2]: 1.12 | IC50 [3]: 790 nM | EC50 [4]: 60 nM | IC50 [5]: 310 nM | IC50 [6]: 630 nM | EC50 [7]: 100 nM | Ratio [8]: 1.61 | IC50 [10]: 510 nM | Activity [11]: 1140% | Ratio [12]: 1.04 | Imax [13]: 18% | Imax [14]: 61% | Ratio [15]: 0.074 | Activity [16]: 802% | Imax [17]: 93% | IC50 [18]: 1090 nM | Ratio [19]: 0.163
Compound: O=C(Nc1c(-c2cccs2)nc2c(Br)cc(Br)cn12)c1ccc(Cl)cc1
Ratio IC50 (Rattus norvegicus [9]): 2 | Ratio IC50 (Rattus norvegicus [20]): 4
